Experimental findings from the RNAGym collection of RNA variant scans (doi:10.1126/science.aae0568) are described below.

Fewer inactive variants are shown than the library holds.

B1: tRNA (parent)
chain: GUUCCGUUGGCGUAAUGGUAACGCGUCUCCCUCCUAAGGAGAAGACUGCGGGUUCGAGUCCCGUACGGAACG

Variants of B1 are the subject of the data set. The data set is described as follows: yeast fitness relative to wild type (ratio to wild type); higher = fitter; tRNA-Arg(CCU), competitive growth, 37 C, YPD. The procedure, abridged:
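Amplicons of the tRNA-Arg(CCU) gene were sequenced, 100-nucleotide paired-end, from the start population and from each end population of a pooled yeast competition. The competition, in six parallel replicates, lasted 24 hours in YPD at 37°C. Fitness relative to wild type was calculated from changes in genotype frequencies. Genotypes had to have ≥ 100 starting reads, and estimates < 0.5 were set to 0.5.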
On to GUCCCGAUGGCGUAAUGGUAACGCGUCUCCCUCCUAAGGAGAACACUGCGGGUUCGAGUCUUCAAUGGGACG, for which the yeast fitness is at most 0.5.

GUCCCGUUGGCGACAUGGUAACGCGUCUCCCUCCUAAGGAGGAGACUGCGGGUUCGAGUCCCGUACGGAACG: the yeast fitness was at most 0.5.

As to GUCCCGUUGGCGUAAUGGUAACGCGUCUCCCUCCUAAGGAGAAGACUGCGGGUUCGAGUCCCAUACGGAUCG, the yeast fitness was determined as 0.655.

GUCCCGUGGGCGUAAUGGUAACGCGUCUCCCAGCUAAGGAGAAGACUGCGGGUUCGAGUCUUGUACGGAACG: the yeast fitness is 0.561.

On to GUCCCGUUGGCGAAAUGGUCACGCGUCUCGAUCCUAAGGAGAAGACUGCGGGUUCGAGUCCCGUACGGAACG, for which the yeast fitness is at most 0.5.

Regarding GUCCCGUCGGCGUGAUGGUAACGCGUCGCCCUCCUUAGGAGAAGAUUGCGGGUUCGAGUCUCGUACGGAACG, the yeast fitness is 0.549.

With GUCCCGUUGGCGAAAUGGUAACGCGUCUCCCUCCUAAGGAGAAGCCUACGGGUUCGAGUCCCGCACGGAACG, the yeast fitness came out at 0.57.

With GUCCCGGUGGCGUCAUGGUAACGCGUCUCCAUCCUAAGGAGAAGACUGCAGCUUCGAGUCCCGUCCGGAACG, the yeast fitness was at most 0.5.

Take GUCCCGUUGGCGAAAUGGUAACGCGUCUCCCUCCUAAGGCGAAGACUGCGGGUUCGAGUCCCGUACGGAACG: the yeast fitness is at most 0.5.

In the case of GUCCCGUUGGCGUAAUGGUAACGCGUCUCCCUCCUAAGGAGAAGACUGCGGGUUCGAGUCCCCCACGGAACG, the yeast fitness was found to be 0.631.

With GUCCCGUUGGCGAAAUGGUCACGCGUCUCGAUCCUAAGGAGAAGACUGCGGGUUCGAGUCCCGUACCGAACG, the yeast fitness was at most 0.5.

On to GUCCCGUAGGCGUACUGGUAACGCGUCUCCGUCCUAAGGAGAAGACUGUGGGUUCGUGUCCCGUACGGAACG, for which the yeast fitness worked out at 0.609.

For GUCCCGAUGGCGUAAUGGUGACGCGUCUCCUUCCUAAGGAGAAGACUGCGGGUUCGCGUCCCGUACCGAACG, the yeast fitness was at most 0.5.

Consider GUCCCGUCGGCGUGAUGGUAACGCGUCGCCCUCCUUAGGAGAAGAUCGCGGGUUCGAGUCUCGUACGGAACG, for which the yeast fitness was found to be 0.553.

As to GUCCCGUGGGCGUAAUGGUAACGCGUCGCCAUCCUAAGGAGAAGACUGCGGGUUCGAGUCUCGUACGGAACG, the yeast fitness was at most 0.5.

On to GUCCCGUCGGCGUAAUGGUAACGCGUCUCCCUCCUAAGGAGAAGUCUGCGGGUUCGAGUCCCGUACGGAACG, for which the yeast fitness was determined as 0.721.

Take GUCCCGUUGGCGAAAUGGUCACGCGUCUCGAUCCUAAGGAGAAGACUGCGGGUAUGAGUCCCGUACGGAACG: the yeast fitness turned out to be 0.521.

GUCCCGAUGGCGUAAUGGUAACGCGUCGCCCUCCUAAGGAGAUGACUGCGGGUUCCUGUCCCGUACAGAACG: the yeast fitness is at most 0.5.

Consider GUCCCGUCAGCGUAAUGGUAACGCGUCUCCCUCCUAAGGAGAAGACUGCGGGUUCGAGUCCCGUACGGUACG, for which the yeast fitness was found to be 0.564.

On to GUCCCGUUGGCGUAAUGGUAACGCGUCUCCCUCCUAAGGAGAAGACUGCGGGUUCGAGUCCCGUACGAAACG, for which the yeast fitness came out at 0.866.

GUCCCGUUGGCGUAAUGGUAACGCGUCUCCCUCCUAAGGAGAAGACUGCGGGUUCGAGUCCCGUACGCAACG: the yeast fitness was determined as 0.845.

As to GUCCCGUGGGCGUAAUGGUAACGCGUCUCCCAGCUAAGGAGAAGACUGCGGGUUCGAGUCCUGUACGGAACG, the yeast fitness is at most 0.5.

With GUCCCGUCGGCGUAAUGGUAACGCGUCUCCCUCCUAAGGAGAAGACUGCGGGUUCGCGUCCCGUACGGAACG, the yeast fitness is at most 0.5.

For GUCCCGUGGGCGUAAUGGUAACGCGUCUCCCAGCUAAGGAGAAGACUGCGGGAUCGAGUCCCGUACGGCACG, the yeast fitness is at most 0.5.

GUCCCGUUGGCGAAAUGGUAACGCGUCUCCCUCCUAAGGAGAAGCCUACGGGUUCGAGUCCCGUACGGAACG: the yeast fitness turned out to be 0.604.

With GUCCCGAUCGCGUAAUCGUAACGCGUCUCCCUCCUAAGGAGAAGACUACGGGUUCGAGUCCCGUACGGUACG, the yeast fitness is at most 0.5.

For GUCCCGUUGGCGUAAUGGUAACGCGUCUCCCUCCUAAGGAGAAGACUGCGGGUUCGAGUCCCGUACCGAACG, the yeast fitness was 0.783.

As for GUCCCGUUGGCGUAAUGGUAACGCGUCUCCCUCCUAAGGAGAAGACUGCGGGUUCGAGUCCCGUACUGAACG, the yeast fitness was 0.839.

Regarding GUCCCGUGGGCGUAAUGGUAACGCGUCUCCCUCCUAAGGAGAAGACUGCGGGUUCGAGUCCCGUACGGAACG, the yeast fitness turned out to be 0.581.

As to GUCCCGUUGGCGAAAUGGUAACGCGUCUCCUUCCUAAGGAAAAGACUGCGGGUUCGAGUCCCGUACGGACCG, the yeast fitness worked out at 0.639.

For the variant GUCCCGCUGGCGUAAUGGAAACACGUCUGCCUCCUAAGGAGAAGUCUGCGGGUUCGAGUGUCGUACGGGACG, the yeast fitness was at most 0.5.

With GUCCCGUCGGAGUAAUGGUAACGCGUCUCCAUCCUAAGGAGAAGACUGCGGGUUCGAGUCCCGUACGCAACG, the yeast fitness is at most 0.5.

Consider GUCCCGUCGGAGUAAUGGUAACGCGUCUCCCGCCUAAGGAGAAGACUGCGGGUUCGAGUCAAGUACGGAACG, for which the yeast fitness is at most 0.5.

Consider GUCCCGUCGGCGUAAUGGUAACGCGUCUCCCUCCUAAGGAGAAGACUGCGGGUUCGAGUCCCGUACGGUACG, for which the yeast fitness was determined as 0.81.

Take GUCCCGUAGGCGCAAUGGUAACGCGUCUCCCUCCUAAGGAGAAGACUGCGGGUUCGAGUCCCGUACGGAACG: the yeast fitness is at most 0.5.

Turning to GUCCCGUUGGCGAAAUGGUAACGCGUCUCCUUCCUAAGGAAAAGACUGCGGGUUCGAGUCGCGUACGGAACG, the yeast fitness was at most 0.5.

On to GUCCCGCUGGCGUAAUGGUAACGCGUCUCCCUCCCAAGGAGAAGACUGCGGGUUCGAGUCCCGUACGGAACG, for which the yeast fitness came to 0.505.

Turning to GUCCCGUAGGCGUAAUGGUAACGCGUCUCCCUCCUAAGGAGAGGACUGCGGGUUCGUGUCCCAUACGGAACG, the yeast fitness was at most 0.5.
